Data set [1] can be described thus: Reaction of electrophiles with CoASH, adduct formation monitored by LC-MS. It counts as physicochemical. As to conditions: for kforward, reaction with CoASH: 25 °C, pH 7.5 phosphate buffer, 2 mM each of CoASH and electrophile, 1 mM TCEP, 5% MeOH, same with and without 1.2 μM AANAT. In outline:
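Uncatalyzed electrophile–CoASH reactions contained 5% MeOH for electrophile dissolution. CoASH adduct formation was followed over time by LC-MS. Rate constants came from global kinetic fitting of product accumulation. Upper and lower bounds were set within a 0.83 relative error threshold.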

In another data set the test system is melatonin receptors. The note with it: cited from earlier work.
The conditions of data set [2]: cited from earlier work.
The subject of the next data set is sheep AANAT enzyme. The note with it: truncated bisubstrate inhibitor versus 2; cited from earlier work.
In another data set the target is AANAT (Ovis aries, UniProt Q29495). The data set can be described thus: AANAT enzymatic. As to conditions: for Fold less potent than 1 (AANAT IC50): relative to compound 1; for Inhibition of AANAT at 10 μM test compound concentration: sheep AANAT. It is filed as biochemical, Ovis aries (sheep).
Chain of AANAT (Q29495 whole entry): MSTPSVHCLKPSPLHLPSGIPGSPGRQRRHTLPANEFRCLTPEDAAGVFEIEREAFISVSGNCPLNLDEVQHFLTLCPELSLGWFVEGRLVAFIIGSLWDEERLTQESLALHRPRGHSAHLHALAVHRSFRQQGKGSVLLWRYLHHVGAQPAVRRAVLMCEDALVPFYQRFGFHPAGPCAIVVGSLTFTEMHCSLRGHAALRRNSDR
A further data set has as its system human AANAT enzyme. The note with it: cited from earlier work.

Each structure is given as a SMILES string.

In the case of `O=C(CBr)NCCc1c[nH]c2ccccc12` [Compound 1, bromoacetyltryptamine, reference compound], in data set [1] (pH 6.8, absence of AANAT), the “Second order rate constant, reaction with CoASH” value was 1.31 M⁻¹ min⁻¹. In addition, the “Effect of AANAT on rate of reaction with CoASH” value in data set [1] (pH 7.5) was “the same in the presence and absence of AANAT”. The “Selectivity against melatonin receptors” value in the data set with melatonin receptors was “lack selectivity”.
As to `CC(C)(CO[P@@](=O)(O)O[P@@](=O)(O)OC[C@H]1O[C@@H](n2cnc3c(N)ncnc32)[C@H](O)[C@@H]1OP(=O)(O)O)[C@@H](O)C(=O)NCCC(=O)NCCSCC(=O)NCCc1c[nH]c2ccccc12` [Compound 2], the Cell permeability entry in data set [2] is recorded as “poor cell permeability”.
As to `CC(C)(COP(=O)(O)OP(=O)(O)OC[C@H]1O[C@@H](n2cnc3c(N)ncnc32)[C@H](O)[C@@H]1OP(=O)(O)O)[C@@H](O)C(=O)NCCC(=O)NCCSC(=O)NCCc1c[nH]c2ccccc12` [Compound 3a], the “Fold less potent than 2 (reported)” value in the data set on sheep AANAT enzyme is 4 X.
Regarding `O=C(CBr)NCc1c[nH]c2ccccc12` [Compound 8], the “Fold less potent than 1 (AANAT IC50)” value at AANAT is listed as 6 X.
In the case of `C=CC(=O)NCCc1csc2ccc(OC)cc12` [Compound 7], the “Fold less potent than bromoacetyl analog 5 (reported IC50)” value in the data set with human AANAT enzyme is given as 40 X.
With `C=CS(=O)(=O)NCc1c[nH]c2ccccc12` [Compound 12], the “Inhibition of AANAT at 10 μM test compound concentration” value on AANAT was “inactive”. The “kforward, reaction with CoASH” value in data set [1] came to 0.261 M⁻¹ min⁻¹.
Regarding `C=CC(=O)NCc1c[nH]c2ccccc12` [Compound 10], the “kforward, reaction with CoASH” value in data set [1] stood at 0.0156 M⁻¹ min⁻¹. For the same compound, the “Reaction rate with CoASH at pH 6.8 relative to pH 7.5” value in data set [1] (pH 6.8, in the presence of enzyme) is on record as “several times slower than at pH 7.5”.
Take `C=CS(=O)(=O)NCCc1c[nH]c2ccccc12` [Compound 13]: the “Inhibition of AANAT at 10 μM test compound concentration” value on AANAT is “inactive”. Also, the “kforward, reaction with CoASH” value in data set [1] is 0.110 M⁻¹ min⁻¹.
Taken in the same sequence, the figures for `C=CC(=O)NCCc1c[nH]c2ccccc12` [Compound 11] were “inactive” and 0.00873 M⁻¹ min⁻¹.
Turning to `O=C(CBr)NCCc1csc2ccc(O)cc12` [Compound 6], in the data set with melatonin receptors, the “Selectivity against melatonin receptors” value is recorded as “lack selectivity”.
As to `O=C(CBr)NCCCc1c[nH]c2ccccc12` [Compound 9], the “Fold less potent than 1 (AANAT IC50)” value on AANAT is 6 X.

These data come from publication PMC11729038 (Bioorganic & medicinal chemistry letters, 2024).
